Experimental data from different studies.
Target: Serine/threonine-protein kinase PknB (pknB, Mycobacterium tuberculosis, UniProt P9WI81)

SMILES | assay | conditions | remaining binding
O=C(NCC1CCOCC1)c1n[nH]cc1NC(=O)c1c(F)cccc1F | binding, competition with immobilised ligand | 1 µM | 99%
CN(C)c1ncc(F)c(-c2cnn3ncccc23)n1 | binding | 1 µM | 87%
CC1=C(C#N)C(c2ccc3c(c2)c(NC(=O)c2ccccc2C)nn3C)C(C#N)=C(C)N1 | cell-free assay, competition with immobilised ligand | 1 µM | 97%
CN(c1nccc(-c2cnn3ncccc23)n1)C1CC1 | binding | 1 µM | 100%
COc1cnc(Nc2cccc(S(N)(=O)=O)c2)nc1N1CCN(c2ccccc2)CC1 | binding, competition with immobilised ligand | 1 µM | 99%
C=CC(=O)N1CCC(C(=O)NCC(=O)N2CCN(c3nc(-c4cnc(N)nc4C(F)F)nc(N4CCOCC4)n3)CC2)CC1 | binding, competition with immobilised ligand | 1 µM | 67%
C[C@@H]1CCN(c2nccc(-c3cnn4ncccc34)n2)C1 | binding | 1 µM | 100%
CS(=O)(=O)N1CCCC(NC(=O)[C@H](CCC2CCCCC2)NC(=O)c2ccc(CNc3ncnc4c3nnn4-c3ccccc3)cc2)C1 (stereo partly drawn) | cell-free assay, competition with immobilised ligand | 0.1 µM | 90%
N[C@H]1CCN(c2nccc(-c3cnn4ncccc34)n2)C1 | binding | 1 µM | 98%
Cc1c(NC(=O)c2cc(C(N)=O)nc3cc(F)ccc23)c(C(F)(F)F)nn1Cc1ccc(C#N)cc1 | cell-free assay, competition with immobilised ligand | 1 µM | 78%
C[C@@H](c1ccc(-n2cnc3c(N)ncnc32)cc1)N1CCc2nn(C)c(Cc3ccccc3)c2C1=O | binding, competition with immobilised ligand | 0.1 µM | 96%
CNC(=O)Nc1ccc2c(c1)[C@@]1(CC2)OC(=O)N(CC(=O)N(Cc2ccc(F)cc2)[C@@H](C)C(F)(F)F)C1=O | cell-free assay, competition with immobilised ligand | 1 µM | 84%
COc1cnc(Nc2cccc(S(N)(=O)=O)c2)nc1N1CCN(c2ccccc2)C(=O)C1 | binding, competition with immobilised ligand | 1 µM | 86%
CN(C)CC#Cc1ccc(OCCCc2sc(N3CCc4cccc(C(=O)Nc5nc6ccccc6s5)c4C3)nc2C(=O)O)c(F)c1 | cell-free assay, competition with immobilised ligand | 1 µM | 100%
c1cnn2ncc(-c3ccnc(N4CCC45COC5)n3)c2c1 | binding | 1 µM | 79%
